The source of these data is ChEMBL document CHEMBL4007422 (J Med Chem, 2017).

Series [1] is described as follows: Half life in Wistar rat at 10 mg/kg, iv by LC-MS/MS analysis. It counts as ADME, organism-based. Conditions: in vivo; call rule not given here.
Series [2] has as its target D(3) dopamine receptor (Homo sapiens) (UniProt P35462). In words: Inhibition of recombinant human dopamine D3 receptor expressed in CHOK1 cells at 1 uM by GTPgammaS binding assay. It counts as functional, cell-based. Background: GTPγS is a poorly hydrolysed GTP analogue; its binding reports G protein activation.
Series [3] has as its target Alpha-2C adrenergic receptor (Homo sapiens) (UniProt P18825). In words: Inhibition of recombinant human adrenergic alpha 2C receptor expressed in CHOK1 cells at 1 uM. It counts as cell-based.
Series [4] is described as follows: AUC (0 to t) in Beagle dog at 10 mg/kg, po. Format: ADME, organism-based, Canis lupus familiaris. Conditions: in vivo.
Series [5] deals with Cytochrome P450 2A6 (Homo sapiens, UniProt P11509). In words: Inhibition of CYP2A6 in human liver microsomes in presence of NADPH by LC-MS/MS analysis. Format: ADME. In outline: (§1)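 Pooled human liver microsomes. IC50 determined from isoform-specific marker activities for CYP1A2, 2A6, 2B6, 2C8, 2C9, 2C19 (mephenytoin hydroxylation) and 2E1.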
Series [6] deals with Cytochrome P450 2C9 (Homo sapiens, UniProt P11712). In words: Inhibition of CYP2C9 in human liver microsomes in presence of NADPH by LC-MS/MS analysis. Format: ADME. In outline: as §1
Background: Microsomes from liver hold many membrane-bound enzymes, among them those of drug oxidation.

In series [7] the target is Cytochrome P450 1A2 (Homo sapiens, UniProt P05177). In words: Induction of CYP1A2 activity in human hepatocytes at 0.01 to 1 uM preincubated for 3 days followed by substrate addition measured after 30 mins. Particulars: 0.5 h. It counts as ADME, cell-based. In outline:
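Plateable human hepatocytes exposed to 0.01, 0.1 and 1.0 μM. CYP1A2, CYP2B6 and CYP3A4 induction read as both mRNA expression and enzyme activity.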

Series [8] has as its system Homo sapiens. In words: Toxicity in healthy elderly male human subjects administered as multiple ascending dose for 14 days. Conditions: 336 h.

Sequence of Cytochrome P450 1A2 (P05177 whole entry): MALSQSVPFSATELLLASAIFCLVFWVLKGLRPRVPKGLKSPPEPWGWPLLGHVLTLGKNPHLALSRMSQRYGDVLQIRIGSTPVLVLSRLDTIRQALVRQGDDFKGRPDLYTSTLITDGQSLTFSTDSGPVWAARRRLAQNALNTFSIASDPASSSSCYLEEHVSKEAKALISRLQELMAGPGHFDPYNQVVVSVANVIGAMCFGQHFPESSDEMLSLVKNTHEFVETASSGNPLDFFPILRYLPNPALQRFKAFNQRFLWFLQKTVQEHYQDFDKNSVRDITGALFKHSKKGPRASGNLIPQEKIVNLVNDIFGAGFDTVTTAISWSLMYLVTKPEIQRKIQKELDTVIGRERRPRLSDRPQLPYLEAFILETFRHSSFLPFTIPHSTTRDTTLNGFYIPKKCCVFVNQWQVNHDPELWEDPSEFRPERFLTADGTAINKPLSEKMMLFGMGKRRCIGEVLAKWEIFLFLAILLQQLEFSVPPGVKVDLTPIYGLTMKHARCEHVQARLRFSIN
Sequence of Cytochrome P450 2C9 (P11712 whole entry): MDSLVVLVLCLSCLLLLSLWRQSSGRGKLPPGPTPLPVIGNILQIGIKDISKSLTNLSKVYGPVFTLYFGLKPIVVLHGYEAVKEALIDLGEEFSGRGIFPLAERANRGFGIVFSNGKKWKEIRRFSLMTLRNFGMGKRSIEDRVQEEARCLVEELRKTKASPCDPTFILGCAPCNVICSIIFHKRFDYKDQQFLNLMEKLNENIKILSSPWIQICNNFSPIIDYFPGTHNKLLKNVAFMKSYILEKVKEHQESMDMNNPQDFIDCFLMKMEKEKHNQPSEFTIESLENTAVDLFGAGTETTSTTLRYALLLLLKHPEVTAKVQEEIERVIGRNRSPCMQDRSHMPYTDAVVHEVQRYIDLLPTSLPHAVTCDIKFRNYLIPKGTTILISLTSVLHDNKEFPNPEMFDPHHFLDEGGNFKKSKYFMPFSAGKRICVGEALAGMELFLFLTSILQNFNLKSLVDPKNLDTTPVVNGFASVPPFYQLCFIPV
Sequence of Alpha-2C adrenergic receptor (Homo sapiens) (P18825 whole entry): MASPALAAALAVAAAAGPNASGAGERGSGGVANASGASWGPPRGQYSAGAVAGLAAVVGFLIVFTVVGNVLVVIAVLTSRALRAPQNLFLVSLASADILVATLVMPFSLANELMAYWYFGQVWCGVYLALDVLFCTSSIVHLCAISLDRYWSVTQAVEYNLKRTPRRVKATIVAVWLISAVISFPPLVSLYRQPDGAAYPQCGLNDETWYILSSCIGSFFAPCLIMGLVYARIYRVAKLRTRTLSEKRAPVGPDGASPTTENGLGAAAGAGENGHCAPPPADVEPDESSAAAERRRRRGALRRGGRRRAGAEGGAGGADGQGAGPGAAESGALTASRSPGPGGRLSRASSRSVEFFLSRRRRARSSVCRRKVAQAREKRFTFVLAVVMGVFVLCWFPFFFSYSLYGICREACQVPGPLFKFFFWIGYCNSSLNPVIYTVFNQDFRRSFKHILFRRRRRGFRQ
Sequence of D(3) dopamine receptor (Homo sapiens) (P35462 whole entry): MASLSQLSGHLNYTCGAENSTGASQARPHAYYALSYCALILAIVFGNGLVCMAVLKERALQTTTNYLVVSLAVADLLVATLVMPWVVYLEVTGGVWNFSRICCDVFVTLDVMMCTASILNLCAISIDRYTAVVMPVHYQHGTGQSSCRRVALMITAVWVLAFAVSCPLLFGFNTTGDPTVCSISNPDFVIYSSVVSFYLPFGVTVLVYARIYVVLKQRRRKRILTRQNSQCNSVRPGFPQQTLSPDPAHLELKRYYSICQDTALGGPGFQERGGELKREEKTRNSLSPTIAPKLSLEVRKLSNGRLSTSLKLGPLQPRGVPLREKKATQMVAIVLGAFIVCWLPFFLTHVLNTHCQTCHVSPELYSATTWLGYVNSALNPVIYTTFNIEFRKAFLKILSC
Sequence of Cytochrome P450 2A6 (P11509 whole entry, canonical isoform): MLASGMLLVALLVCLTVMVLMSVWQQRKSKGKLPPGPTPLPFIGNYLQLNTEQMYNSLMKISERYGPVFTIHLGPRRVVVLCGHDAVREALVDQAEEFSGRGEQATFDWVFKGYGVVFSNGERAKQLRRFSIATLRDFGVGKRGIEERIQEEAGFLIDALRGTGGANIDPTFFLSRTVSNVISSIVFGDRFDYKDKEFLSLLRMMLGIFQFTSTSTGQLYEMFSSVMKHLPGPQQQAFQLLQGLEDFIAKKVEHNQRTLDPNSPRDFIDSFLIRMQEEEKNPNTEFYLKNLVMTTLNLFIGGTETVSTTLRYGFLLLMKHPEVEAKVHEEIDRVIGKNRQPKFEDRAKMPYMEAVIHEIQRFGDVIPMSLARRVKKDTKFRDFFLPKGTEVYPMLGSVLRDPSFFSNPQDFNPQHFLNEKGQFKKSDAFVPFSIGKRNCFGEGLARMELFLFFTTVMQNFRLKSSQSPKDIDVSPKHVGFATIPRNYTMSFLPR

The term half-life denotes how long it takes for the measured level to halve. A higher half-life goes with slow decline. A word on the inhibition: it is the percentage by which the read-out fell short of the control. Broadly, the AUC(0-t) is the area under the concentration-time curve up to a stated or last time point. Read a high AUC(0-t) as high exposure. In general, IC50 refers to the concentration needed to halve the response being measured. Regarding `COc1ccc2c(c1)c(CN1CCN(C)CC1)cn2S(=O)(=O)c1ccccc1Br.CS(=O)(=O)O.O`, the half-life in series [1] was 57 min. Also, the inhibition in series [2] and in series [3] was greater than 50% in each case. Moreover, the exposure AUC(0-t) in series [4] came out at 1360 ng·h/mL. Besides, the IC50 in series [5] and in series [6] was greater than 10 µM each time. Besides, the Activity entry in series [7] is on record as “Not Active”; in series [8], “Non-Toxic”.
